Experimental data: ChEMBL document CHEMBL3593197, “Development of novel DIF-1 derivatives that selectively suppress innate immune responses” (Bioorg Med Chem, 2015)
Calls of active or inactive are those of the source. No cut-off for these calls is given here.

Assays:
Drosophila [1] = experiment: Immunosuppressive activity in Drosophila S2 cells expressing att-luc reporter gene assessed as inhibition of peptidoglycan-induced attacin production pre-treated for 1.5 hrs before peptidoglycan stimulation for 8 hrs by luciferase reporter gene assay; format: functional
Summary of the method: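 S2 cells stably carrying an attacin-promoter luciferase reporter were pre-treated with a concentration series of compound for 1.5 h. They were then stimulated with 100 ng/mL peptidoglycan. After 8 h, cells were lysed and luciferase luminescence was read. IC50 is the concentration lowering signal to 50% of the peptidoglycan-only control. Mean ± SD of four independent experiments.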

[2] = Cytotoxicity against Drosophila S2 assessed as reduction in cell proliferation by WST8 assay; settings: Drosophila S2 cells
Summary of the method: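 S2 cells exposed to a concentration series of compound for 24 h; proliferation read by colorimetric WST-8 conversion. CC50 is the concentration reducing proliferation to 50% of DMSO control. Mean ± SD of four independent experiments.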

Drosophila [3] = experiment: Selectivity index, ratio of CC50 for Drosophila S2 by WST8 assay to IC50 for immunosuppressive activity in Drosophila S2 cells expressing att-luc reporter gene assessed as inhibition of attacin production; format: functional
Summary of the method: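 The ratio is CC50 divided by IC50. CC50 comes from 24 h WST-8 proliferation of S2 cells, relative to DMSO. IC50 comes from 8 h luciferase signal in peptidoglycan-stimulated (100 ng/mL) S2 att-luc reporter cells pre-treated 1.5 h. Both were derived from concentration series.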

Jurkat [4] = experiment: Immunosuppressive activity in human Jurkat cells assessed as inhibition of ConA-induced IL2 production at 5 uM pre-treated for 30 mins before ConA stimulation for 12 hrs by immunoassay; format: functional, cell-based
Summary of the method: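 ConA was added to a final 25 µg/mL and cells were incubated a further 12 h. Secreted IL-2 in the culture medium was quantified by anti-human IL-2 sandwich immunoassay, in duplicate wells. Mean ± SD of three independent experiments.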

Jurkat [5] = experiment: Cytotoxicity against human Jurkat cells assessed as reduction in cell viability at 5 uM by MTT assay; format: cell-based
Summary of the method: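 Jurkat cells pre-incubated 30 min with 5 µM compound or 0.1% DMSO vehicle, then incubated under the same conditions as the IL-2 assay (ConA added, 12 h). Viable cells were measured by MTT assay as percent of control. Mean ± SD of three independent experiments.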

SMILES	IC50 (Drosophila [1]) [µM]	CC50 [2] [µM]	Ratio CC50/IC50 (Drosophila [3])	inhibition (Jurkat [4])	Activity (Jurkat [5])	inhibition (Drosophila [1])
CCCCCC(=O)c1c(O)c(Br)c(OC)c(Br)c1O	3.7	12.9	3.5			
CCCCCC(=O)c1c(O)cc(OC)c(Cl)c1O	4.6	8.7	1.9			
CCCCCCC(=O)c1c(OC)c(Cl)c(OC)c(Cl)c1OC	16.8	140	8.3	Active	Non-toxic	
CCCCCC(=O)c1c(O)c(Cl)c(O)c(Cl)c1O	9.9	102	10.3			
CCCC(=O)c1c(O)c(Cl)c(O)c(Cl)c1O	21.5	> 100	>4.7			
CCCCCCCC(=O)c1c(O)c(Cl)c(O)c(Cl)c1O	3.7	88.5	23.9	Active	Non-toxic	
CCCCC(=O)c1c(OC)c(Cl)c(OC)c(Cl)c1OC	23.5	149	6.3			
CCCC(=O)c1c(OC)c(Cl)c(OC)c(Cl)c1OC	20.8	144	6.9			
CCCCCCCC(=O)c1c(OC)c(Cl)c(OC)c(Cl)c1OC	15.3	51.4	3.4			
CCCCCC(=O)c1c(OC)c(Cl)c(OC)c(Cl)c1OC	18.9	148	7.8			
CCCCCCc1c(O)c(Cl)c(OC)c(Cl)c1O	58.6	> 100	>1.7			
CCCCCCCCC(=O)c1c(O)c(Cl)c(O)c(Cl)c1O	6.5	82.8	12.7			
CCCCCC(=O)c1c(O)c(Cl)c(OC)c(Cl)c1O	4.6	22.5	4.9			Dose-dependent effect
CCCCCC(=O)c1c(O)c(Cl)c(C)c(Cl)c1O	3.8	13.8	3.6			
